Assay results from ChEMBL document CHEMBL5346932, “Structure-activity relationships of actively FhuE transported rifabutin derivatives with potent activity against Acinetobacter baumannii” (Eur J Med Chem, 2023).
In brackets after ≈: the same amount, converted by molar mass. Activity calls are given as the source filed them. The rule behind the calls is not given here.

Columns and labels:
[1] = system: Acinetobacter baumannii; test: Antibacterial activity against Acinetobacter baumannii HUMC1 cultured in iron-limited RPMI medium supplemented with 10% FCS assessed as inverse MIC incubated for 20 hrs by CLSI based microbroth dilution method; assay type: functional
How it was run: (§1)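 CLSI broth microdilution in RPMI 1640 + 10% FCS in place of CAMHB. Compounds in 2-fold dilution series; inoculum 5×10^5 CFU/mL. Plates held static at 35 °C for 20 h. MIC read visually as the lowest concentration with no visible growth. […] is the reciprocal of this MIC.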

[2] = Inhibition of transcription in Acinetobacter baumannii HUMC1 using pVT784 as reporter plasmid preincubated for 30 mins followed by reporter plasmid addition and measured after 60 mins by Nano-Glo luciferase assay; assay type: functional
How it was run: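 Cell-free transcription/translation used A. baumannii HUMC1 extract at 1.2 mg/mL, with extract from 2xYT+P culture after a run-off step and dialysis at pH 8.2. Compound was preincubated with extract for 30 min on ice. Reporter plasmid (0.5 nM) was then added and luminescence read after 60 min at 25 °C. Compounds were tested at 8 to 0.002 mg/L in triplicate. IC50 was fit from no-compound-normalized signal.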

[3] = system: Acinetobacter baumannii; test: Antibacterial activity against Acinetobacter baumannii HUMC1 cultured in RPMI 1640 medium supplemented with 10% FCS assessed as bacterial growth inhibition incubated for 20 hrs by CLSI based microbroth dilution method; assay type: functional; settings: Acinetobacter baumannii; how it was run: as §1
[4] = Drug accumulation in Acinetobacter baumannii HUMC1 cultured in iron-limited RPMI medium supplemented with 10% FCS measured per 5 ml of culture medium at 0.05 uM incubated for 10 mins by LC-MS/MS analysis; assay type: ADME
How it was run: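 5 mL of suspension was dosed from DMSO stocks (0.002–5 mM) and shaken at 150 rpm for 10 min at 37 °C. Cells were pelleted, washed, and lysed (sucrose/EDTA). LC-MS/MS MRM quantitation used caffeine-normalized standard curves in spiked lysate. Reported as amount per 5 mL; n≥2 independent replicates.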

[5] = system: Staphylococcus aureus; test: Antibacterial activity against Staphylococcus aureus USA300 UAMS-1625 assessed as fold increase in MIC incubated for 20 hrs by CLSI based microbroth dilution method relative to rifabutin; assay type: functional
How it was run: (§2)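 CLSI broth microdilution in CAMHB against S. aureus USA300 UAMS-1625. Compounds in 2-fold dilution series; inoculum 5×10^5 CFU/mL. Incubated without shaking at 35 °C for 20 h. MIC read visually as the lowest concentration preventing visible growth. Fold changes are relative to the rifabutin MIC.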

[6] = system: Staphylococcus aureus; test: Antibacterial activity against Staphylococcus aureus USA300 UAMS-1625 assessed as fold reduction in MIC incubated for 20 hrs by CLSI based microbroth dilution method relative to rifabutin; assay type: functional; how it was run: as §2
[7] = system: Acinetobacter baumannii; test: Antibacterial activity against Acinetobacter baumannii HUMC1 harboring FhuE deletion mutant assessed as bacterial growth inhibition incubated for 20 hrs by CLSI based microbroth dilution method; assay type: functional
How it was run: (§3)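 Microbroth dilution per CLSI in RPMI 1640 + 10% FCS (in place of CAMHB). Compounds as 2-fold serial dilutions; inoculum 5×10^5 CFU/mL of previously described HUMC1-derived mutant strains. Incubated static at 35 °C for 20 h. MIC read visually as lowest concentration preventing visible growth.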

[8] = system: Staphylococcus aureus; test: Antibacterial activity against Staphylococcus aureus USA300 UAMS-1625 assessed as bacterial growth inhibition incubated for 20 hrs by CLSI based microbroth dilution method; assay type: functional; how it was run: as §2
[9] = system: Acinetobacter baumannii; test: Antibacterial activity against Acinetobacter baumannii HUMC1 harboring RpoB H535Q mutant assessed as bacterial growth inhibition incubated for 20 hrs by CLSI based microbroth dilution method; assay type: functional; how it was run: as §3
[10] = system: Acinetobacter baumannii; test: Antibacterial activity against Acinetobacter baumannii HUMC1 harboring RpoB H535Q mutant assessed as fold reduction in MIC incubated for 20 hrs by CLSI based microbroth dilution method relative to rifabutin; assay type: functional
[11] = system: Acinetobacter baumannii; test: Antibacterial activity against Acinetobacter baumannii HUMC1 harboring RpoB H535C mutant assessed as bacterial growth inhibition incubated for 20 hrs by CLSI based microbroth dilution method; assay type: functional; how it was run: as §3
[12] = system: Acinetobacter baumannii; test: Antibacterial activity against Acinetobacter baumannii HUMC1 harboring RpoB H535C mutant assessed as fold reduction in MIC incubated for 20 hrs by CLSI based microbroth dilution method relative to rifabutin; assay type: functional

Row | MIC ([3]; HUMC1, 20 h, read-out: MIC) | Compound | 1/MIC [1] | IC50 [2] | fold change (FC) [6] | MIC [7] | other results
1 | 0.016 µg/mL (≈ 0.0183 µM) | CO[C@H]1/C=C/O[C@@]2(C)Oc3c(C)c(O)c4c(c3C2=O)C2=NC3(CCN(C5CCCCC5)CC3)NC2=C(NC(=O)/C(C)=C\C=C\[C@H](C)[C@H](O)[C@@H](C)[C@@H](O)[C@@H](C)[C@H](OC(C)=O)[C@@H]1C)C4=O | – | – | – | – | fold change (FC) [5]: 2
2 | 0.008 µg/mL (≈ 0.00929 µM) | CCC(C)(C)N1CCC2(CC1)N=C1C(=C3NC(=O)/C(C)=C\C=C\[C@H](C)[C@H](O)[C@@H](C)[C@@H](O)[C@@H](C)[C@H](OC(C)=O)[C@H](C)[C@@H](OC)/C=C/O[C@@]4(C)Oc5c(C)c(O)c(c1c5C4=O)C3=O)N2 | – | – | 2 | – | –
3 | 0.016 µg/mL (≈ 0.0183 µM) | CO[C@H]1/C=C/O[C@@]2(C)Oc3c(C)c(O)c4c(c3C2=O)C2=NC3(CCN(CC5CCCC5)CC3)NC2=C(NC(=O)/C(C)=C\C=C\[C@H](C)[C@H](O)[C@@H](C)[C@@H](O)[C@@H](C)[C@H](OC(C)=O)[C@@H]1C)C4=O | – | – | – | – | fold change (FC) [5]: 2
4 | 0.125 µg/mL (≈ 0.144 µM) | CO[C@H]1/C=C/O[C@@]2(C)Oc3c(C)c(O)c4c(c3C2=O)C2=NC3(CCN(c5ccccc5)CC3)NC2=C(NC(=O)/C(C)=C\C=C\[C@H](C)[C@H](O)[C@@H](C)[C@@H](O)[C@@H](C)[C@H](OC(C)=O)[C@@H]1C)C4=O | – | – | – | – | fold change (FC) [5]: 2
5 | 0.004 µg/mL (≈ 0.00488 µM) | CCN1CCC2(CC1)N=C1C(=C3NC(=O)/C(C)=C\C=C\[C@H](C)[C@H](O)[C@@H](C)[C@@H](O)[C@@H](C)[C@H](OC(C)=O)[C@H](C)[C@@H](OC)/C=C/O[C@@]4(C)Oc5c(C)c(O)c(c1c5C4=O)C3=O)N2 | – | – | 2 | – | –
6 | ≤ 0.002 µg/mL | CO[C@H]1/C=C/O[C@@]2(C)Oc3c(C)c(O)c4c(c3C2=O)C2=NC3(CCN(C5CCCC5)CC3)NC2=C(NC(=O)/C(C)=C\C=C\[C@H](C)[C@H](O)[C@@H](C)[C@@H](O)[C@@H](C)[C@H](OC(C)=O)[C@@H]1C)C4=O (stereo in doubt; form 1) | – | – | 2 | – | –
7 | 0.016 µg/mL (≈ 0.0199 µM) | CO[C@H]1/C=C/O[C@@]2(C)Oc3c(C)c(O)c4c(c3C2=O)C2=NC3(CCN(C)CC3)NC2=C(NC(=O)/C(C)=C\C=C\[C@H](C)[C@H](O)[C@@H](C)[C@@H](O)[C@@H](C)[C@H](OC(C)=O)[C@@H]1C)C4=O | – | – | 2 | – | –

Further lines, the compound ahead of its results:

Row | Compound | MIC ([3]; HUMC1, 20 h, read-out: MIC) | 1/MIC [1] | IC50 [2] | fold change (FC) [6] | MIC [7] | other results
8 | CO[C@H]1/C=C/O[C@@]2(C)Oc3c(C)c(O)c4c(O)c(c(/C=N/N5CCN(C)CC5)c(O)c4c3C2=O)NC(=O)/C(C)=C\C=C\[C@H](C)[C@H](O)[C@@H](C)[C@@H](O)[C@@H](C)[C@H](OC(C)=O)[C@@H]1C [RIFAMPIN] | – | 0.25 L/mg | 0.07 µg/mL (≈ 0.0851 µM) | – | – | MIC ([3]; HUMC1, read-out: MIC): 4 µg/mL (≈ 4.86 µM); Drug uptake ([4]; BLD = below limit of detection): Bld
9 | CO[C@H]1/C=C/O[C@@]2(C)Oc3c(C)c(O)c4c(c3C2=O)C2=NC3(CCN(C(C)(C)C)CC3)NC2=C(NC(=O)/C(C)=C\C=C\[C@H](C)[C@H](O)[C@@H](C)[C@@H](O)[C@@H](C)[C@H](OC(C)=O)[C@@H]1C)C4=O | 0.002 µg/mL (≈ 0.00236 µM) | 500 L/mg | 0.06 µg/mL (≈ 0.0708 µM) | – | 0.5 µg/mL (≈ 0.59 µM) | Drug uptake [4]: 32.73 pmol; Activity [8]: Active
10 | CO[C@H]1/C=C/O[C@@]2(C)Oc3c(C)c(O)c4c(c3C2=O)C2=NC3(CCN(C5CC5)CC3)NC2=C(NC(=O)/C(C)=C\C=C\[C@H](C)[C@H](O)[C@@H](C)[C@@H](O)[C@@H](C)[C@H](OC(C)=O)[C@@H]1C)C4=O (stereo in doubt; form 1) | ≤ 0.002 µg/mL | 1000 L/mg | 0.12 µg/mL (≈ 0.144 µM) | 2 | 0.5 µg/mL (≈ 0.602 µM) | MIC [9]: 0.004 µg/mL (≈ 0.00481 µM); fold change (FC) [10]: 2; MIC [11]: 0.004 µg/mL (≈ 0.00481 µM); fold change (FC) [12]: 2; Drug uptake [4]: 24.66 pmol
11 | CO[C@H]1/C=C/O[C@@]2(C)Oc3c(C)c(O)c4c(c3C2=O)C2=NC3(CCN(C(C)C)CC3)NC2=C(NC(=O)/C(C)=C\C=C\[C@H](C)[C@H](O)[C@@H](C)[C@@H](O)[C@@H](C)[C@H](OC(C)=O)[C@@H]1C)C4=O | 0.002 µg/mL (≈ 0.0024 µM) | – | – | 2 | 0.5 µg/mL (≈ 0.6 µM) | –
12 | CO[C@H]1/C=C/O[C@@]2(C)Oc3c(C)c(O)c4c(c3C2=O)C2=NC3(CCNCC3)NC2=C(NC(=O)/C(C)=C\C=C\[C@H](C)[C@H](O)[C@@H](C)[C@@H](O)[C@@H](C)[C@H](OC(C)=O)[C@@H]1C)C4=O | 0.25 µg/mL (≈ 0.316 µM) | 4 L/mg | 0.05 µg/mL (≈ 0.0632 µM) | – | 0.5 µg/mL (≈ 0.632 µM) | MIC [9]: 1 µg/mL (≈ 1.26 µM); MIC [11]: 1 µg/mL (≈ 1.26 µM); fold change (FC) [5]: 2; Drug uptake [4]: 0.47 pmol
13 | CO[C@H]1/C=C/O[C@@]2(C)Oc3c(C)c(O)c4c(c3C2=O)C2=NC3(CCN(CC5CC5)CC3)NC2=C(NC(=O)/C(C)=C\C=C\[C@H](C)[C@H](O)[C@@H](C)[C@@H](O)[C@@H](C)[C@H](OC(C)=O)[C@@H]1C)C4=O | 0.001 µg/mL (≈ 0.00118 µM) | – | – | – | 0.5 µg/mL (≈ 0.592 µM) | Activity [8]: Active
14 | CO[C@H]1/C=C/O[C@@]2(C)Oc3c(C)c(O)c4c(c3C2=O)C2=NC3(CCN(CCC(C)(C)C)CC3)NC2=C(NC(=O)/C(C)=C\C=C\[C@H](C)[C@H](O)[C@@H](C)[C@@H](O)[C@@H](C)[C@H](OC(C)=O)[C@@H]1C)C4=O | 0.06 µg/mL (≈ 0.0686 µM) | 16.67 L/mg | 0.17 µg/mL (≈ 0.194 µM) | 2 | 0.5 µg/mL (≈ 0.571 µM) | MIC [9]: 1 µg/mL (≈ 1.14 µM); MIC [11]: 1 µg/mL (≈ 1.14 µM); Drug uptake [4]: 9.55 pmol
